NRP1-CendR mod: modulators of CendR peptide binding to NRP-1, primary screen, biochemical, fluorescence polarization, uHTS; FAM-RPARPAR peptide binding to NRP-1; Neuropilin-1 (Homo sapiens), O14786; inhibition, % at 25 µM; 360,000 tested, 0.85% active;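 active = inhibition or corrected inhibition above about 18%, plus a signal ratio from 0.5 to 1.5, limit read from the data, passing the limit was not always enough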
ADAM10 inh: human ADAM10 inhibitors, primary screen, biochemical, QFRET, HTS | inhibition, % at 7 µM | Disintegrin and metalloproteinase domain-containing protein 10 (Homo sapiens), O14672 | recombinant ADAM10, EDANS/DABCYL FRET peptide cleavage, 3 h | AID 720582, 2013 | 370,000 tested, 0.62% active;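 active = inhibition above a per-campaign cutoff equal to the mean of compounds falling between control-based bounds plus 3 SD, cut at about 20% in these data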;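 note: 0% = DMSO wells while the 100% control is not disclosed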
FAS TE block: FAS thioesterase domain inhibitors, primary screen, biochemical, fluorescence intensity, uHTS; Fatty acid synthase (Homo sapiens), P49327; recombinant FAS-TE, OMFH fluorogenic substrate, fluorescence endpoint; inhibition, % at 15 µM; 360,000 tested, 0.67% active; AID 602261, 2012;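 active = compounds whose normalised, plate-corrected inhibition of enzyme fluorescence in the single-dose primary screen is 50% or more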;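 note: 0% = DMSO with enzyme and 100% = substrate without enzyme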
ADAM17 inh: ADAM17 inhibitors, primary screen, biochemical, QFRET; Disintegrin and metalloproteinase domain-containing protein 17 (Homo sapiens), P78536; recombinant ADAM17, EDANS/DABCYL FRET peptide cleavage; inhibition, % at 6.95 µM; 370,000 tested, 0.83% active; AID 720648, 2013;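 active = inhibition above the mean of compounds lying between control limits plus 3 SD, set per campaign, cut at about 8.5% in these data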;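 note: 0% = DMSO-only wells as the low control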
Target sequence (P78536 215-824 limits assumed): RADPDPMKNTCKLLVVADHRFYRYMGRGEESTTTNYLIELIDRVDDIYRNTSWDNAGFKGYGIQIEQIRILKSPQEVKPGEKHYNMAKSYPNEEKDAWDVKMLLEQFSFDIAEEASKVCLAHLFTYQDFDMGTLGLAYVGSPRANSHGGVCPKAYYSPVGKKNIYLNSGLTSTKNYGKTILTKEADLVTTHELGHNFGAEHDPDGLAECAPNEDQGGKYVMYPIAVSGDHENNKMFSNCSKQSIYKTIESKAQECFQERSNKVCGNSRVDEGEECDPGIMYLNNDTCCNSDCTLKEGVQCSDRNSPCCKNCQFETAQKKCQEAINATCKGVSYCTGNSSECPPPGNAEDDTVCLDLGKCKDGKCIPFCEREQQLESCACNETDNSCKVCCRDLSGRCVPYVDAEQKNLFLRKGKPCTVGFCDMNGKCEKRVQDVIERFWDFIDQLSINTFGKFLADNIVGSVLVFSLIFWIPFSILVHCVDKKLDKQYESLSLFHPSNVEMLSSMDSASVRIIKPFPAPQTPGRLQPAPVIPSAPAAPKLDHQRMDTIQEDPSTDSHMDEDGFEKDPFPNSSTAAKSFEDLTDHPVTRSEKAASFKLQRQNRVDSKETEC
Arrestin-AP2 inh: inhibitors of beta-arrestin/AP2 binding, primary screen, biochemical, GPCR trafficking, flow cytometry. inhibition, % at 10 µM. 340,000 tested, 0.31% active. AID 504490, 2011. FITC-arrestin peptide / GST-AP2 beads; AP2 beta2 appendage carries R879A mutation;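 active = inhibition above a set limit, near 3 SD of compounds lacking own fluorescence, cut at about 54% in these data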;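 note: plate controls were DMSO wells for no effect and 5 µM unlabelled arrestin peptide for full effect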
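System: GST-AP2 R879A glutathione beads | Also added: FITC-arrestin peptide, 50 nM | Times: 12 min plus 1 h, RT | Signal: Bead flow cytometry, FITC channel | Buffer or medium: PBS with 0.05% Tween 20 and 0.1% BSA | Read-out basis: Percent drop in bead-associated FITC signal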
CaV13 FRET inh: Primary screen for inhibitors of IQ motif and Ca2+-dependent inactivation inhibitor domain binding in CACNA1D, Förster resonance energy transfer in living cells, …. HEK cells, CFP/YFP FRET ICDI-IQ, plate reader, 10 min; percent FRET-ratio fall versus neutral wells. inhibition, % at 12.3 µM. AID 743397. 340,000 tested, 0.098% active;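 active = mean replicate inhibition of at least 30% and at least 1% of replicates passing that level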;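 note: 0% = median of the neutral control wells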
FAS-TE conf: FAS thioesterase domain inhibitors, confirmation, biochemical, fluorescence intensity, single concentration; 2,300 tested, 45% active; inhibition, % at 15 µM; recombinant FAS-TE, OMFH fluorogenic substrate; shares compounds with FAS TE block;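 active = compounds inhibiting the enzyme by at least 50% at 15 µM in any one of the replicates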;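 note: 0% = enzyme with DMSO only and 100% = wells lacking enzyme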
Numbers without * were called inactive; / = not tested or not shown. An excerpt weighted towards active compounds, which were near 2.9% of everything screened.

SMILES	NRP1-CendR mod	ADAM10 inh	FAS TE block	ADAM17 inh	Arrestin-AP2 inh	CaV13 FRET inh	FAS-TE conf
Cc1cccc(C)c1NC1=C(Cl)C(=O)OC1OC(=O)c1ccccc1 (centres undefined)	-2	11	64*	-2	3	-4	29*
CC1(c2nnnn2-c2ccc3c(c2)OCCO3)CCC(=O)N1CCc1c[nH]c2ccccc12 (centres undefined)	5	7	-11	-2	/	-9	/
COCCn1c(SCC(=O)Nc2ccc(NC(C)=O)cc2)nc2c([nH]c3ccccc32)c1=O	-1	-20	-3	-10	-2	-7	/
N#Cc1c(-c2cccs2)nc(SCc2ccc(Cl)cc2)[nH]c1=O	-58	9	66*	-3	3	-6	79*
N=C1/C(=C\c2ccc(-c3cc(Cl)cc(Cl)c3)o2)C(=O)N=C2SC=C(c3ccccc3)N12	-29	2	17	2	2	-3	/
COCc1[nH]nc2c1C(c1ccc(C)cc1)N(c1ccc(OC)cc1)C2=O (centres undefined)	/	-4	/	-4	/	-5	/
NC(=O)CSc1nnc(COc2cccc3ccccc23)o1	-1	-4	1	1	-10	-1	/
O=C(COC(=O)CCc1c[nH]c2ccccc12)Nc1cc([N+](=O)[O-])ccc1Cl	-16	0	56*	-1	-9	-16	55*
CCOc1cc(NS(=O)(=O)c2ccc(OC)cc2)c(OCC)cc1NC(=O)c1ccco1	10	0	23	-3	-1	-6	/
COC(=O)C1=C(C)N(CC(C)C)C(=S)NC1c1ccc(-c2ccccc2)cc1 (centres undefined)	/	9	/	5	/	-3	/
CC(=O)N1CCN(S(=O)(=O)c2cccc(C(=O)OCc3ccc(C(C)(C)C)cc3)c2)CC1	4	3	88*	4	-10	-6	51*
O=C1c2ccccc2S(=O)(=O)c2cc(C(=O)N3CCN(c4c(Cl)cncc4Cl)CC3)ccc21	0	-1	62*	-6	27	-11	21
CCN1C(=O)[C@H]2[C@@H](c3ccc(C)cc3)N3C(=O)N(c4cccc(Cl)c4)C(=O)[C@@]3(Cc3ccc(Cl)cc3)[C@H]2C1=O	-4	17	86*	8	13	-9	53*
CC(C)(C)c1ccc(OCCC(=O)OCC(=O)NCc2ccccc2)cc1	17	8	65*	3	3	-6	67*
O=C(NC1CCCCC1)c1ccc2ccccc2c1	-6	-4	-4	0	/	-17	/
COc1ccccc1[C@@H]1C(c2cccc(C)c2)=NN(c2ccc(Br)cc2)[C@H]1C(=O)N1CCOC1=O	-6	-278	62*	-79	2	-7	17
CSc1ccc(CN2C(=O)C(F)(F)Oc3c(C(C)=O)cccc32)cc1	-1	/	52*	/	/	/	59*
Cc1ccc2nc(-c3cccc(Br)c3)cc(C(=O)NCC3CCCO3)c2c1 (centres undefined)	1	-28	16	-7	-6	-13	/
COc1ccc(C(=O)N/C(=C\c2cn(S(=O)(=O)N(C)C)c3ccccc23)C(=O)NCCCn2ccnc2)cc1	0	2	54*	4	2	-7	38
Cc1cc(Cl)ccc1NC(=O)CN1CCCC1	7	0	-3	0	31	-2	/
CCN(CC)C(=O)C1CCCN(c2ccc([N+](=O)[O-])cc2/C=N/NC(=O)c2ccccc2)C1 (centres undefined)	-7	8	85*	1	0	-7	56*
CCN(Cc1ccccc1)C(=O)C1C2C=CC3(CN(Cc4ccccc4)C(=O)C13)O2 (centres undefined)	/	0	/	1	/	/	/
CC(COc1ccc(C#N)cc1F)CN1CCC(C(O)(c2ccccc2)c2ccccc2)CC1 (centres undefined)	/	-1	/	-1	/	/	/
COCCN1C[C@@H](CO)O[C@@H](n2cnc3c(NC4CCC4)ncnc32)C1	2	-1	-2	-1	/	-6	/
COc1ccc(-c2nnc(SC)nc2-c2ccc(OC)c([N+](=O)[O-])c2)cc1[N+](=O)[O-]	-22	1	69*	2	-2	-3	-1
SMILES	NRP1-CendR mod	ADAM10 inh	FAS TE block	ADAM17 inh	Arrestin-AP2 inh	CaV13 FRET inh	FAS-TE conf
CC(C)C[C@H](NC1(C(=O)NC2CCCCC2)CCN(C(=O)OC(C)(C)C)CC1)C(=O)NCCc1c[nH]c2ccccc12	/	4	/	3	/	/	/
CS(=O)(=O)c1ccc(-c2csc(C(O)c3cccc(Cl)c3)n2)cc1 (centres undefined)	-6	-2	52*	-3	/	-3	17
CCn1c(CCc2ccccc2)n[nH]c1=S	7	-8	-4	-5	33	-1	/
COC(=O)c1cc([N+](=O)[O-])c(-n2cncn2)c([N+](=O)[O-])c1	-6	-2	57*	0	1	-14	29
COc1ccc(CN2C(=O)[C@@H]3Cc4c([nH]c5ccccc45)C(C)(C)N3C2=O)cc1	-10	16	21	3	11	-9	/
CCCCN1C(=O)C(CC(=O)NCCCN(C)C)CC(C(=O)N2CCCCCC2)=C1C (centres undefined)	14	-12	-4	-4	/	-11	/
CC(=O)c1ccc(OC2(C)CCN(Cc3ccc4c(c3)OCCO4)C2)cc1 (centres undefined)	-8	-10	-1	-5	/	-5	/
CN(C1CCCCC1)S(=O)(=O)c1ccc(SCC(=O)C(C)(C)C)nc1	-3	-10	54*	-4	14	-6	40
CCCCCc1c(-c2ccccc2OC)ncn1CCc1ccccc1OC	5	-7	17	-1	/	-10	/
N#Cc1cc(-c2ccccc2)nc(Oc2ccccc2)n1	-4	-4	69*	-3	8	4	45*
